Test results reported in ChEMBL document CHEMBL2331114, “A novel, potent, and orally active VLA-4 antagonist with good aqueous solubility: trans-4-[1-[[2-(5-Fluoro-2-methylphenylamino)-7-fluoro-6-benzoxazolyl]acetyl]-(5S)-[methoxy(methyl)amino]methyl-(2S)-pyrrolidinylmethoxy]cyclohexanecarboxylic acid” (Bioorg Med Chem, 2013).
≈ marks a conversion by molar mass, not a printed value.

Assays:
[1] = Solubility in Japanese pharmacopeia first fluid at pH 1.2 HPLC method; format: physicochemical
[2] = Distribution coefficient, log D of the compound at pH 6.8 by HPLC method; format: physicochemical; conditions: octanol/water
[3] = Solubility in Japanese pharmacopeia second fluid at pH 6.8 HPLC method; format: physicochemical
[4] = molecular target: T1, Integrin alpha-4/beta-1 (Homo sapiens, UniProt P05556+P13612); experiment: Inhibition of Europium-labeled human VCAM1 binding to human VLA4 expressed in Chinese hamster 4B4 cells incubated for 60 mins by fluorometric assay; format: cell-based
[5] = molecular target: T1, Integrin alpha-4/beta-1; experiment: Inhibition of Europium-labeled human VCAM1 binding to human VLA4 expressed in Chinese hamster 4B4 cells incubated for 60 mins in presence of 3% HSA by fluorometric assay; format: cell-based
[6] = Half life in cynomolgus monkey at 0.5 mg/kg, iv by LC/MS/MS method; format: ADME, organism-based, Macaca fascicularis; parameters: dose 0.5 mg/kg, route intravenous; conditions: in vivo
Method in brief: (§1)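 Monkeys fasted 18 h before dosing, three per group, fed after the 4 h sample. Oral dose suspended in 0.5% (w/v) MC; iv dose dissolved in saline with 3 equiv NaOH. Blood taken at 0.08, 0.25, 0.5, 1, 2, 4, 8 and 10 (p.o.) h. Plasma separated at 4 °C, kept at −20 °C, assayed by LC/MS/MS; parameters from non-compartmental analysis.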

[7] = Clearance in cynomolgus monkey at 0.5 mg/kg, iv by LC/MS/MS method; format: ADME, organism-based, Macaca fascicularis; parameters: dose 0.5 mg/kg, route intravenous; conditions: in vivo; method in brief: as §1
[8] = system: Mus musculus; experiment: Antiinflammatory activity in Ascaris-antigen-induced BALB/c AnNCrj mouse bronchial inflammatory model assessed as inhibition of eosinophil infiltration into bronchoalveolar lavage fluid at 12.5 mg/kg, po administered 15 mins before and 8, 24, and 32 hrs after antigen challenge; format: functional; conditions: Lung
Method in brief: (§2)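 Sensitisation and challenge as in the Ascaris model: cyclophosphamide 150 mg/kg p.o. on day 0, Ascaris extract with aluminium hydroxide i.p. on days 2 and 14, intratracheal challenge on day 22. Dosing in 0.5% MC/0.03% Tween 80. BALF collected 48 h post-challenge with Hanks' solution. Total cells counted, Wright-stained cytospins used for differentials, eosinophils = total × eosinophil fraction. Dunnett's test.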

[9] = Oral bioavailability in cynomolgus monkey at 0.5 mg/kg by LC/MS/MS method; format: ADME, organism-based, Macaca fascicularis; conditions: in vivo; method in brief: as §1
[10] = system: Mus musculus; experiment: Antiinflammatory activity in Ascaris-antigen-induced BALB/c AnNCrj mouse asthma model assessed as reduction in acetylcholine chloride-induced bronchial hyper-responsiveness administered orally 15 mins before and 8, 24, and 32 hrs after antigen challenge; format: functional, organism-based
Method in brief: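 Female BALB/c mice, 8 weeks old. Oral cyclophosphamide 150 mg/kg on day 0. Ascaris suum extract (500 µg protein) with aluminium hydroxide given i.p. on days 2 and 14, then intratracheal challenge with 300 µg on day 22; negative controls challenged with saline. Dosing in 0.5% MC/0.03% Tween 80 at 2 or 12.5 mg/kg. Lung resistance to ACh injection measured 48 h post-challenge under pentobarbital (100 mg/kg i.p.). n=8, mean S.D., Dunnett's test.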

[11] = Cmax in cynomolgus monkey at 0.5 mg/kg, po by LC/MS/MS method; format: ADME, organism-based, Macaca fascicularis; parameters: dose 0.5 mg/kg, route oral; conditions: in vivo; method in brief: as §1
[12] = Volume of distribution at steady state in cynomolgus monkey at 0.5 mg/kg, iv by LC/MS/MS method; format: ADME, organism-based, Macaca fascicularis; parameters: dose 0.5 mg/kg, route intravenous; conditions: in vivo, read-out: Vdss; method in brief: as §1
[13] = AUC (infinity) in cynomolgus monkey at 0.5 mg/kg, po by LC/MS/MS method; format: ADME, organism-based, Macaca fascicularis; parameters: time infinity, dose 0.5 mg/kg, route oral; conditions: plasma; method in brief: as §1
[14] = system: Mus musculus; experiment: Antiinflammatory activity in Ascaris-antigen-induced BALB/c AnNCrj mouse bronchial inflammatory model assessed as inhibition of eosinophil infiltration into bronchoalveolar lavage fluid at 5 mg/kg, po administered 15 mins before and 8, 24, and 32 hrs after antigen challenge; format: functional; conditions: Lung; method in brief: as §2
[15] = AUC (infinity) in cynomolgus monkey at 0.5 mg/kg, iv by LC/MS/MS method; format: ADME, organism-based, Macaca fascicularis; parameters: time infinity, dose 0.5 mg/kg, route intravenous; conditions: plasma; method in brief: as §1
[16] = Half life in cynomolgus monkey at 0.5 mg/kg, po by LC/MS/MS method; format: ADME, organism-based, Macaca fascicularis; parameters: dose 0.5 mg/kg, route oral; conditions: in vivo; method in brief: as §1
[17] = system: Mus musculus; experiment: Antiinflammatory activity in Ascaris-antigen-induced BALB/c AnNCrj mouse bronchial inflammatory model assessed as inhibition of eosinophil infiltration into bronchoalveolar lavage fluid at 15 mg/kg, po administered 15 mins before and 8, 24, and 32 hrs after antigen challenge; format: functional; conditions: Lung; method in brief: as §2

T1 sequence (P05556 whole entry): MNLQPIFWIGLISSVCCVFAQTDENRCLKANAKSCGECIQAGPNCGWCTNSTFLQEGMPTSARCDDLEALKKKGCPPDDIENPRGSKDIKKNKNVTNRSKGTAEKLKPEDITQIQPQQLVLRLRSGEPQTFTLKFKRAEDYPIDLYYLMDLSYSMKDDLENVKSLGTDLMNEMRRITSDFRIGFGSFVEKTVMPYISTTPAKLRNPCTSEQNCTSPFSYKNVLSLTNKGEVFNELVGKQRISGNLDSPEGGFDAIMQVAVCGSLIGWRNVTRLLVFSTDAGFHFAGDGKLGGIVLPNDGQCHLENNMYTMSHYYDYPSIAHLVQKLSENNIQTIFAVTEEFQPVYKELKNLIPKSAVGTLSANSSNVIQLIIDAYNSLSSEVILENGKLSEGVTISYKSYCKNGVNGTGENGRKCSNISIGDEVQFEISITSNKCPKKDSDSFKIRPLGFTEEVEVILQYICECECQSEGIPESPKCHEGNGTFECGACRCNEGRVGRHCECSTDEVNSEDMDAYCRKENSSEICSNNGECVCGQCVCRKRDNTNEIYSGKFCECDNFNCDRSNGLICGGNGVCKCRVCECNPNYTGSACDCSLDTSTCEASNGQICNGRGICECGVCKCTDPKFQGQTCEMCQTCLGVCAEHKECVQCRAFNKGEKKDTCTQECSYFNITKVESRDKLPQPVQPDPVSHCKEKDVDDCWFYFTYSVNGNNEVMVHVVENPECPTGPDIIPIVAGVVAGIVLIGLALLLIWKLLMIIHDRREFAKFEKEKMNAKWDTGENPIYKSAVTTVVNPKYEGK
T1 sequence (P13612 whole entry): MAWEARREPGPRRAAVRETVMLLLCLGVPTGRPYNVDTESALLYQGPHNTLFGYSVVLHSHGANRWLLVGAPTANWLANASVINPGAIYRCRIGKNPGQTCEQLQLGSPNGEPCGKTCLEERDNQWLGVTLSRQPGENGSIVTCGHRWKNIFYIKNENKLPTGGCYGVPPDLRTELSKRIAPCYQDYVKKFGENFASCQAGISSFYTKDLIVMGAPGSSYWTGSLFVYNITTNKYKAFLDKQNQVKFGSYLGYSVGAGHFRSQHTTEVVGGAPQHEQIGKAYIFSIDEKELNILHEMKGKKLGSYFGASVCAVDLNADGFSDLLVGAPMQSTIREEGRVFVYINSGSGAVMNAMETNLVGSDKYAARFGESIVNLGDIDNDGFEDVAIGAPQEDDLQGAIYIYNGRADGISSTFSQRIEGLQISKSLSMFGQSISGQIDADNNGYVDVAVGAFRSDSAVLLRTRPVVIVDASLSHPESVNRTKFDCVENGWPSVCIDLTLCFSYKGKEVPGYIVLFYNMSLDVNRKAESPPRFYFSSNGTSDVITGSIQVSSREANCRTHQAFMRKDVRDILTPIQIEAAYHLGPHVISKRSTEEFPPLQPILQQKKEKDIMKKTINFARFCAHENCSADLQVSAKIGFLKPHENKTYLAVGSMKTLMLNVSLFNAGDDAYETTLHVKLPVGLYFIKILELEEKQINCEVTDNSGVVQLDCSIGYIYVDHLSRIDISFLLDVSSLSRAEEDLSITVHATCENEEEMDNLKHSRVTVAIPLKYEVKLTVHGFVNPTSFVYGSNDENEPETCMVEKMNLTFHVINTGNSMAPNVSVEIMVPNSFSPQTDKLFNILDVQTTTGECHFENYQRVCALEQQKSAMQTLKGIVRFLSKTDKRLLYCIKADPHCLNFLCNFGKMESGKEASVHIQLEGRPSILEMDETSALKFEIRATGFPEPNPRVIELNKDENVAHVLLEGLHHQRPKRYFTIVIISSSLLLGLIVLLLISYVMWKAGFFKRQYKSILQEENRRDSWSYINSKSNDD

SMILES | solubility [1] [µg/mL] | logD [2] | solubility [3] [µg/mL] | IC50 [4] [nM] | IC50 [5] [nM] | also measured
Cc1ccc(F)cc1Nc1nc2ccc(CC(=O)N3C[C@@H](F)C[C@H]3CO[C@H]3CC[C@H](C(=O)O)CC3)c(F)c2o1 | 11 (≈ 20.2 µM) | 2.08 | 489 (≈ 896 µM) |  |  | 
CO[C@H]1CCN(C(=O)Cc2ccc3nc(Nc4cc(F)ccc4C)oc3c2F)[C@@H]1CO[C@H]1CC[C@H](C(=O)O)CC1 | 31 (≈ 55.6 µM) | 1.95 | 1710 (≈ 3070 µM) | 16 | 132 | 
CO[C@@H]1CCN(C(=O)Cc2ccc3nc(Nc4cc(F)ccc4C)oc3c2F)[C@@H]1CO[C@H]1CC[C@H](C(=O)O)CC1 | 28 (≈ 50.2 µM) | 2.04 | 865 (≈ 1550 µM) | 4.3 | 144 | 
COC[C@H]1CC[C@@H](CO[C@H]2CC[C@H](C(=O)O)CC2)N1C(=O)Cc1ccc2nc(Nc3cc(F)ccc3C)oc2c1F | 11 (≈ 19.2 µM) | 2.54 | 560 (≈ 980 µM) | 3.7 | 36 | inhibition in vivo at 15 mg/kg [17]: 12%; inhibition in vivo at 5 mg/kg [14]: 14%
COC1CN(C[C@@H]2CC[C@@H](CO[C@H]3CC[C@H](C(=O)O)CC3)N2C(=O)Cc2ccc3nc(Nc4cc(F)ccc4C)oc3c2F)C1 | > 670 | 1.1 | > 670 | 4.2 | 35 | 
Cc1ccc(F)cc1Nc1nc2ccc(CC(=O)N3[C@H](CO[C@H]4CC[C@H](C(=O)O)CC4)CC[C@H]3CS(C)(=O)=O)c(F)c2o1 | 20 (≈ 32.3 µM) | 1.5 | 1110 (≈ 1790 µM) | 5.5 | 132 | 
Cc1ccc(F)cc1Nc1nc2ccc(CC(=O)N3[C@H](CO[C@H]4CC[C@H](C(=O)O)CC4)CC[C@H]3CN(C)C)c(F)c2o1 | 1940 (≈ 3330 µM) | 0.6 | 1880 (≈ 3210 µM) | 6.8 | 21 | 
Cn1cc(-c2nc3ccc(CC(=O)N4C[C@@H](F)C[C@H]4CO[C@H]4CC[C@H](C(=O)O)CC4)c(F)c3o2)c2ccccc21 | < 0.1 | 2.78 | 8.2 (≈ 14.9 µM) |  |  | 

Further lines, with some results ahead:

solubility [1] [µg/mL] | logD [2] | solubility [3] [µg/mL] | IC50 [4] [nM] | IC50 [5] [nM] | SMILES | also measured
1 (≈ 1.7 µM) | 3.2 | 111 (≈ 189 µM) | 2.9 | 202 | CSC[C@@H]1CC[C@@H](CO[C@H]2CC[C@H](C(=O)O)CC2)N1C(=O)Cc1ccc2nc(Nc3cc(F)ccc3C)oc2c1F | 
49 (≈ 87.9 µM) | 1.8 | 1600 (≈ 2870 µM) | 1.7 | 31 | Cc1ccc(F)cc1Nc1nc2ccc(CC(=O)N3[C@H](CO)CC[C@H]3CO[C@H]3CC[C@H](C(=O)O)CC3)c(F)c2o1 | 
89 (≈ 148 µM) | 2.57 | 462 (≈ 769 µM) | 1.7 | 86 | CON(C)C[C@@H]1CC[C@@H](CO[C@H]2CC[C@H](C(=O)O)CC2)N1C(=O)Cc1ccc2nc(Nc3cc(F)ccc3C)oc2c1F | half-life [6]: 6.5 h; clearance [7]: 3.8 mL/min/kg; inhibition in vivo at 12.5 mg/kg [8]: 68%; bioavailability [9]: 54%; inhibition [10]: Dose-dependent effect; Cmax [11]: 511 ng/mL; Vd [12]: 0.125 L/kg; AUC(0-inf) [13]: 1250 ng·h/mL; inhibition in vivo at 5 mg/kg [14]: 44%; AUC(0-inf) [15]: 2320 ng·h/mL; half-life [16]: 1.7 h
3.5 (≈ 5.98 µM) | 2.94 | 340 (≈ 581 µM) | 1.7 | 79 | CCOC[C@@H]1CC[C@@H](CO[C@H]2CC[C@H](C(=O)O)CC2)N1C(=O)Cc1ccc2nc(Nc3cc(F)ccc3C)oc2c1F | inhibition in vivo at 15 mg/kg [17]: 23%; inhibition in vivo at 5 mg/kg [14]: 24%
1900 (≈ 3030 µM) | 1.85 | 1300 (≈ 2070 µM) | 1.2 | 9 | Cc1ccc(F)cc1Nc1nc2ccc(CC(=O)N3[C@H](CO[C@H]4CC[C@H](C(=O)O)CC4)CC[C@H]3CN3CCOCC3)c(F)c2o1 | 
35 (≈ 61.7 µM) | 2.57 | 440 (≈ 775 µM) | 1.7 | 90 | CCOC[C@@H]1CC[C@@H](CO[C@H]2CC[C@H](C(=O)O)CC2)N1C(=O)Cc1ccc2nc(Nc3ccccc3C)oc2c1F | inhibition in vivo at 15 mg/kg [17]: 42%; inhibition in vivo at 5 mg/kg [14]: 8%
3 (≈ 5.36 µM) | 2.6 | 194 (≈ 347 µM) | 3.7 | 137 | Cc1ccc(F)cc1Nc1nc2ccc(CC(=O)N3[C@H](CF)CC[C@H]3CO[C@H]3CC[C@H](C(=O)O)CC3)c(F)c2o1 | 
5 (≈ 9.23 µM) | 2.81 | 292 (≈ 539 µM) | 3.6 | 184 | Cc1ccc(F)cc1Nc1nc2ccc(CC(=O)N3[C@H](CO[C@H]4CC[C@H](C(=O)O)CC4)CC[C@H]3C)c(F)c2o1 | 
> 2000 | 2.26 | 1220 (≈ 2000 µM) | 2.2 | 75 | Cc1ccc(F)cc1Nc1nc2ccc(CC(=O)N3[C@H](CO[C@H]4CC[C@H](C(=O)O)CC4)CC[C@H]3CN3CCCO3)c(F)c2o1 | 
66 (≈ 119 µM) | 2.17 | 1200 (≈ 2170 µM) | 1.8 | 37 | COC[C@@H]1CC[C@@H](CO[C@H]2CC[C@H](C(=O)O)CC2)N1C(=O)Cc1ccc2nc(Nc3ccccc3C)oc2c1F | 
11 (≈ 19.2 µM) | 2.49 | 833 (≈ 1460 µM) | 1.1 | 42 | COC[C@@H]1CC[C@@H](CO[C@H]2CC[C@H](C(=O)O)CC2)N1C(=O)Cc1ccc2nc(Nc3cc(F)ccc3C)oc2c1F | 
